# Results as given in ChEMBL document CHEMBL1158558, “Design of potential reverse transcriptase inhibitor containing Isatin nucleus using molecular modeling studies” (Bioorg Med Chem, 2010).
# Target: Human immunodeficiency virus type 1 reverse transcriptase (Human immunodeficiency virus 1) (UniProt Q72547)
# Assay: Inhibition of HIV1 RT after 1 hr by ELISA relative to control
# Design: concentration or dose not given beside the values
# Settings: concentration not given here
# Method in brief: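 RT inhibitors, diluted in lysis buffer, were mixed with reaction mixture and incubated 1 h at 37 °C. Samples were then transferred to microplate modules for 1 h at 37 °C and washed. Anti-DIG-POD (200 mU/ml) was added for 1 h at 37 °C, then washed again. ABTS substrate was developed at 15–25 °C for 10–30 min, and absorbance was read at 405 nm.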
row,inhibition [%],Structure (SMILES)
1,84.1,Cc1ccc2c(c1)/C(=N/n1cnnc1)C(=O)N2CN1CCOCC1
2,69.1,Cc1ccc2c(c1)/C(=N/n1cnnc1)C(=O)N2CN(C)C
3,89,Cc1ccc2c(c1)/C(=N/n1cnnc1)C(=O)N2CN1CCCCC1
4,0,CNc1ccc(CN2C(=O)/C(=N\n3cnnc3)c3cc(C)ccc32)cc1
5,90.9,Cc1ccc2c(c1)/C(=N/n1cnnc1)C(=O)N2CN1CCNCC1
